procasp3 activ = procaspase-3 (human) activation | AID 463141 | recombinant procaspase-3 D3A, Ac-DEVD-pNA absorbance 405 nm | activation, % at 8.5 µM | 0.11% of 330,000 active | P42574;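 active = activation above the mean of all tested compounds plus 3 SD, cut at about 21% in these data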;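 note: 0% = DMSO alone and 100% = DMSO wells spiked with extra 5 µM PC-3 D3A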
Target sequence (P42574 whole entry D9A/D28A/D175A): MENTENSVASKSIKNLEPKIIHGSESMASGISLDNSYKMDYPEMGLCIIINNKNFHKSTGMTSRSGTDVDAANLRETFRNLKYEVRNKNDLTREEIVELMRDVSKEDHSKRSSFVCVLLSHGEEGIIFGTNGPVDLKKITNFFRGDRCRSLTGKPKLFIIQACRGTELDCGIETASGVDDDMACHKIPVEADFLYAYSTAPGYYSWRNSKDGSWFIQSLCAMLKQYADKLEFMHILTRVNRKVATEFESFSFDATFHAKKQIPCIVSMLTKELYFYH
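Test system: Procaspase-3 D3A mutant; medium: Zinc-free HEPES/NaCl buffer with 0.01% Triton X-100 at pH 7.4; reagent: DEVD-pNA substrate; doses: one concentration, 8.5 µM nominal, 0.8% DMSO; times: 1 h preincubation plus 2 h reaction at 25 °C; signal: Epi-absorbance at 405 nm of released p-nitroaniline, 0 and 120 min; replicates: singlicate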
MsrA act = activators of bovine methionine sulfoxide reductase A | purified bovine MsrA, absorbance read-out | activation, % at 10.6 µM | 0.3% of 360,000 active; in the data active = activation above about 7.5%;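 note: 0% = vehicle and 100% = reference activator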
proCasp7 act = counter-screen for procaspase-3 activators: activators of human procaspase-7; P55210; recombinant procaspase-7, Ac-DEVD-pNA absorbance 405 nm; D23A/D198A/D206A triple mutant, cannot self-cleave; scale: DMSO 0, 5 µM enzyme 100; activation, % at 8.5 µM; 0.093% of 330,000 active; AID 463210;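 active = percent activation above the screen-wide mean plus 3 SD, cut at about 25% in these data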
Target sequence (P55210 whole entry D23A/D198A/D206A): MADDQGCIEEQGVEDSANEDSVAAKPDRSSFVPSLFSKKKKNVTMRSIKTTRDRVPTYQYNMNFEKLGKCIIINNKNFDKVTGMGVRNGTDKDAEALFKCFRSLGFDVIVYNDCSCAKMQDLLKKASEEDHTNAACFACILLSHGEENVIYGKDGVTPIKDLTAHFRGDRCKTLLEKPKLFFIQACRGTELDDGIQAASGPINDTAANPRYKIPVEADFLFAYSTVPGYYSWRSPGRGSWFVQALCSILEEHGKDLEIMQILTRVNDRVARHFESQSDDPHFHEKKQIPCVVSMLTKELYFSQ
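Material: Procaspase-7 triple mutant (PC-7 D3A) | Quantity: 2 µM procaspase-7 mutant as dispensed | Reagent: DEVD-pNA substrate | Times: 1 h preincubation, 2 h reaction | Technique: 405 nm absorbance of p-nitroaniline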
MsrA inhibitor = inhibitors of bovine MsrA | purified bovine MsrA, absorbance read-out | inhibition, % at 15.5 µM | 0.75% of 360,000 active; in the data active = inhibition above about 4.5%;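 note: 0% = vehicle wells with enzyme and 100% = reference inhibitor wells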
MsrA act confirm = bovine methionine sulfoxide reductase A activation confirmed | 12% of 1,000 active | activation, % at 10.6 µM | shares compounds with MsrA act | purified bovine MsrA, absorbance read-out; in the data active = activation above about 4%;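 note: enzyme coupled to thioredoxin and thioredoxin reductase with NADPH; 0% = vehicle wells and 100% = reference activator wells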
* hit, by the source's call; x = no result shown. This is a sample that favours compounds with a hit; in the whole collection about 1.2% have one here.

SMILES | procasp3 activ | MsrA act | proCasp7 act | MsrA inhibitor | MsrA act confirm
CCCCc1nnn2c1C1c3cc(Br)ccc3CCN1C(=O)C2 (stereo not given) | x | x | x | 0.1 | x
COCCCn1c(=O)c2ccccc2n2c(=S)[nH]nc12 | 2.3 | 9.8* | -10.6 | -1.0 | 5.4*
CCC(Oc1ccccc1C)C(=O)N1CCCN(C)CC1 (stereo not given) | -3.4 | 14.2* | 11.3 | -0.2 | -1.1
CCC(=O)NC1=C(NC(C)c2ccccc2)C(=O)c2ccccc2C1=O (stereo not given) | -3.1 | 10.7* | 2.5 | -0.1 | -1.2
Brc1ccccc1C1Cc2nnccc2CN1 (stereo not given) | x | x | x | -1.0 | x
COC(=O)C1=C(C)N(Cc2ccccc2C(F)(F)F)C(=NCc2ccc3c(c2)OCO3)NC1c1ccccc1C(F)(F)F (stereo not given) | x | x | x | 0.6 | x
CC1(Cc2ccc(OC(F)(F)F)cc2)C(=O)Nc2ccc(S(=O)(=O)NC3CCCCC3)cc21 (stereo not given) | x | 20.2* | x | -1.3 | 1.2
Cc1cc2oc(=O)cc(CN(C)Cc3cccc(F)c3)c2cc1C | -3.0 | -1.7 | 0.0 | 0.9 | x
CC1(C)CC(=O)C2=C(C1)N(Cc1ccco1)C(=O)C2(NC(=O)c1cccnc1)C(F)(F)F (stereo not given) | -11.4 | 8.2* | 1.0 | 0.1 | -1.8
COc1cccc(C(=O)N[C@H](C(=O)N2CCC[C@H]2C(=O)NCc2ccccc2)C2CCCCC2)c1 | x | x | x | 0.9 | x
COc1nccc(C(F)(F)F)c1C(=O)NC(=O)Nc1ccccc1 | 10.2 | 9.5* | 7.3 | 0.7 | 1.6
CCOC(=O)c1cnc(Nc2nc3ccccc3o2)nc1CSc1nnc(C)s1 | -1.4 | 15.3* | -3.4 | 0.9 | 0.5
COc1cccc(NC(=O)C2(C)CCN2C(=O)Cc2ccc(-c3ccccc3)cc2)c1 (stereo not given) | x | -2.2 | x | -0.6 | x
CC1CCCN(C(=O)COC(=O)/C=C/c2ccc(C(F)(F)F)cc2)C1 (stereo not given) | 5.0 | 8.7* | -1.5 | -0.1 | -0.9
O=C(NNC1=Nc2ccccc2SC1)c1ccc(F)cc1 | -5.4 | 7.7* | 4.6 | -1.8 | -1.5
O=S(=O)(c1cccs1)N1CCCc2nc(-c3ccc(F)cc3)ccc21 | x | x | x | -0.9 | x
CCOC(=O)N/N=C/c1cc(OC)c(O)c(OC)c1 | -3.3 | -8.9 | 9.7 | 0.4 | x
C#CCN1CC(COc2ccccc2)OCCS1(=O)=O (stereo not given) | x | x | x | -0.9 | x
NC(=O)c1ncn([C@@H]2O[C@H](C(=O)N[C@H](Cc3c[nH]c4ccccc34)C(=O)N3CCN(CC(=O)N4CCCC4)CC3)[C@@H](O)[C@H]2O)n1 | x | x | x | -0.4 | x
S=c1[nH]nc2ccc3ccccc3n12 | x | 11.4* | x | 2.5 | 2.1
Cc1cc(C)n(C(=O)c2ccc(C)o2)n1 | -12.3 | -8.5 | 2.6 | -1.1 | x
O=C(CCCN=C1NS(=O)(=O)c2ccccc21)OCc1ccccc1 | 2.1 | 8.8* | 4.4 | -0.7 | -1.8
CCCN1C(=O)/C(=C/c2ccc(C)s2)NC1=S | -5.1 | -9.2 | -9.2 | 1.7 | x
CC/C(=N/NC(=O)c1ccc(Br)o1)c1ccc(Cl)cc1 | 0.1 | 8.3* | 4.0 | 0.0 | 0.3
C#CCNC(=O)C1=C[C@@H](c2ccc3c(c2)OCO3)C[C@@H](OCc2ccc(CO)cc2)O1 | 8.3 | 8.5* | 0.0 | 0.2 | 1.0
SMILES | procasp3 activ | MsrA act | proCasp7 act | MsrA inhibitor | MsrA act confirm
Cc1ccc(C(=O)N2CCC[C@@H]2C(=O)N2CCC[C@@H]2C(=O)NCc2ccccc2)cc1 | x | x | x | -0.1 | x
C=CCn1cnc2scc(-c3ccc(OC)cc3)c2c1=O | -1.4 | -1.8 | 3.0 | 1.2 | x
Cc1cc(C)n(-c2ccc(C(=O)Nc3ccc4c(c3)OCO4)cc2)n1 | -3.6 | 8.4* | 5.9 | 0.6 | -6.0
COc1ccc(O)c(/C=N/NC(=O)CCC(=O)Nc2ccc(F)cc2)c1 | 1.2 | 7.9* | -16.2 | 1.4 | -2.8
CCOC(=O)NC1(C(F)(F)F)C(=O)N(Cc2ccccc2)C2=C1C(=O)CC(C)(C)C2 (stereo not given) | -11.7 | 11.6* | -2.5 | 1.1 | -1.1
CCC(C)(C)n1nnnc1CN(Cc1cccs1)Cc1cc2cc(OC)ccc2[nH]c1=O | 2.6 | 7.7* | 2.9 | 1.5 | -2.8
COCCN1CCCc2nc(-c3ccc(Br)cc3)ccc21 | x | x | x | -0.1 | x
C[C@H](O)[C@@H]1CN2CCc3ccc(-c4ccc5c(c4)OCO5)cc3[C@@H]2C[C@@H]1N(C)C(=O)c1cccc(Cl)c1 | x | x | x | 3.3 | x
O=C(NCCO)c1cccc(Nc2nc(-c3ccccc3)c3cc(Cl)ccc3n2)c1 | -1.4 | 16.9* | -27.0 | 0.2 | -1.2
C=CCNC(=O)c1nc2ccccc2s1 | -0.1 | 9.6* | -4.5 | -1.3 | -0.8
CCC(Oc1ccccc1OC)C(=O)Nc1ccc2c(c1)OCCO2 (stereo not given) | 3.1 | 16.0* | 6.6 | 1.1 | 0.3
CC(C)C[C@H]1COc2cc(N3CCOCC3)ccc2S(=O)(=O)N1 | x | x | x | -0.4 | x
C#CCN1C(=O)C(O)(CC(=O)/C=C/C=C/c2ccccc2)c2ccccc21 (stereo not given) | 1.6 | -2.4 | 0.6 | 1.4 | x
OC(c1ccc(F)c(F)c1)c1nc(-c2ccc3ccccc3c2)cs1 (stereo not given) | x | 9.2* | x | -0.8 | 0.6
COc1ccc2c(c1OC)C(=O)OC2C1c2c(cc3c(c2OC)OCO3)CCN1C (stereo not given) | -2.9 | -9.4 | -1.2 | -1.0 | x
COc1ccc(S(=O)(=O)NCc2ccc(C(=O)O)cc2)cc1 | 0.5 | 7.9* | -5.3 | 0.8 | -1.5
CC(=O)C1C(=O)c2c(cccc2[N+](=O)[O-])C1=Nc1ccccc1C (stereo not given) | -1.4 | x | 3.5 | 1.0 | x
Cc1ccccc1C(=O)N[C@@H](CC(C)C)C(=O)N1CCC[C@H]1C(=O)NCc1ccccc1 | x | x | x | -0.8 | x
CN(c1ccc(NC(=O)Cc2cn(C)c3ccccc23)cc1)c1ccccn1 | x | x | x | 0.6 | x
Cc1ccc(S(=O)(=O)Nc2cccc(-c3ccc4nnc(C)n4n3)c2)s1 | -10.5 | 20.5* | -3.4 | -0.9 | -0.4
CC(C)NCC(O)c1ccc(NS(C)(=O)=O)cc1 (stereo not given) | -0.6 | 7.8* | 14.0 | 2.7 | -3.0
Cc1onc(C(=O)N2C(C)CCCC2C)c1[N+](=O)[O-] (stereo not given) | -0.8 | 8.8* | 0.0 | 1.2 | -0.6
Brc1ccc2nc(-c3ccc(CN4CCC5(CC4)CNc4ccccc45)cc3)c(-c3ccccc3)nc2c1 | x | x | x | 2.5 | x
CCCN1CCCCC(NC(=O)c2ccc(Cl)cc2Cl)C1=O (stereo not given) | x | x | x | -0.3 | x
Cc1[nH]nc2c1C(c1ccc(Br)cc1)N(Cc1ccccc1)C2=O (stereo not given) | x | x | x | -0.4 | x
CC(C)C(C(=O)NCc1ccccc1)N1CCN(CCN2CCOCC2)CC1 (stereo not given) | x | x | x | -0.9 | x
O=C(COC(=O)CCCNC(=O)c1ccc(Cl)cc1)NC1CC1 | 1.7 | 7.9* | 5.5 | -0.3 | -2.2
OC12CCCCC1C(c1ccc3c(c1)OCO3)N(Cc1ccc(F)cc1)CC2 (stereo not given) | 3.8 | 9.5* | 1.3 | -0.2 | -0.1

Source: PubChem BioAssay (The Scripps Research Institute Molecular Screening Center)
